The record followed here is ChEMBL document CHEMBL1139853, “Anxiolytic effects of erythrinian alkaloids from Erythrina mulungu” (2007).

Calls of active or inactive are those of the source. The rule behind the calls is not given here.

The test system of experiment [1] is Mus musculus. Put plainly: Antianxiolytic activity in Swiss mouse assessed as reduction of latency to leave the enclosed arm by elevated T maze test at 2 mg/kg, ip. It counts as functional, organism-based. Set-up: dose 2 mg/kg. The essentials: (§1)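 Male Swiss mice (25-35 g, naive), group-housed on a 12 h light cycle. Diazepam was suspended in saline + 2% Tween 80 and given ip 30 min before the session. Elevated T-maze raised 38.5 cm above the floor, with three 30 cm × 5 cm arms; arm-exit latencies were recorded. Analysis was one-way ANOVA with Duncan's post hoc test.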

The test system of experiment [2] is Mus musculus. The experiment is described as follows: Antianxiolytic activity in Swiss mouse assessed as effect on latency to leave the open arm by elevated T maze test at 2 mg/kg, ip. It counts as functional, organism-based. Set-up: dose 2 mg/kg. The essentials: as §1
Experiment [3] has as its system Mus musculus. Put plainly: Antianxiolytic activity in Swiss mouse assessed as reduction of latency to leave the enclosed arm by elevated T maze test at 10 mg/kg, po. On the set-up: dose 10 mg/kg. It counts as functional, organism-based. The essentials: (§2)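 Male Swiss mice, 25-35 g, experimentally naive, group-housed 10 per cage on a 12 h light cycle at 23 ± 1 °C/55 ± 5% humidity. Test agent suspended in saline (NaCl 0.9%) and given orally (3-10 mg/kg) 30 min before the session; vehicle saline po; diazepam reference 2 mg/kg ip in saline + 2% Tween 80. Elevated T-maze 38.5 cm above the floor, three 30 cm × 5 cm arms. One-way ANOVA followed by Duncan's test.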

The subject of experiment [4] is Mus musculus. The experiment is described as follows: Antianxiolytic activity in Swiss mouse assessed as impairment of inhibitory avoidance task by elevated T-maze test at 10 mg/kg, po. It counts as functional, organism-based. On the set-up: dose 10 mg/kg. The essentials: (§3)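 Naive male Swiss mice (25-35 g) received alkaloid suspended in saline (NaCl 0.9%) orally (3-10 mg/kg range) 30 min before testing, with saline vehicle controls. Inhibitory avoidance latency to leave the enclosed arm was measured in an elevated T-maze (38.5 cm high; three 30 cm × 5 cm arms). Analysis was one-way ANOVA followed by Duncan's test.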

Experiment [5] deals with Mus musculus. The experiment is described as follows: Antianxiolytic activity in Swiss mouse assessed as impairment of inhibitory avoidance task by elevated T-maze test at 3 mg/kg, po. It counts as functional, organism-based. Set-up: dose 3 mg/kg. The essentials: as §3
Experiment [6] concerns Mus musculus. The experiment is described as follows: Locomotor activity in Swiss mouse measured as number of crossings in the arena test at 10 mg/kg, po. It counts as functional. The essentials:
(§4)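 Male Swiss mice (25-35 g, naive) given the test agent orally at 3-10 mg/kg as a saline suspension, 30 min before testing. Saline po served as vehicle; diazepam 2 mg/kg ip (saline + 2% Tween 80) was the reference. Arena locomotor test scoring crossings and rearings; mean ± SEM reported.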

The subject of experiment [7] is Mus musculus. The experiment is described as follows: Locomotor activity in Swiss mouse measured as number of crossings in the arena test at 3 mg/kg, po. It counts as functional. The essentials:
as §4

The test system of experiment [8] is Mus musculus. Put plainly: Locomotor activity in Swiss mouse measured as number of rearings in the arena test at 10 mg/kg, po. It counts as functional. The essentials:
as §4

For experiment [9], the system named is Mus musculus. The experiment is described as follows: Antianxiolytic activity in Swiss mouse assessed as effect on latency to leave the open arm by elevated T maze test at 10 mg/kg. It counts as functional, organism-based. On the set-up: dose 10 mg/kg. The essentials:
as §2

Experiment [10] relates to Mus musculus. Put plainly: Locomotor activity in Swiss mouse measured as number of rearings in the arena test at 3 mg/kg, po. It counts as functional. The essentials:
as §4

Experiment [11] has as its system Mus musculus. The experiment is described as follows: Antianxiolytic activity in Swiss mouse assessed as reduction of latency to leave the enclosed arm by elevated T maze test at 3 mg/kg, po. It counts as functional, organism-based. Set-up: dose 3 mg/kg. The essentials: as §2

With `CN1C(=O)CN=C(c2ccccc2)c2cc(Cl)ccc21`, the result in the experiment on Mus musculus [1], in the experiment with Mus musculus [3], with Mus musculus [4] and in the experiment on Mus musculus [5] was Active. In addition, the result in the experiment on Mus musculus [2] was inactive.

On to `COc1cc2c(cc1OC)[C@]13C[C@@H](O)C=CC1=CCN3C[C@H]2O`, for which the Activity with Mus musculus [6] is 126.56; in the experiment with Mus musculus [7] it was 158.5; in the experiment on Mus musculus [8] it was 22.44; in the experiment on Mus musculus [10] it was 27.7. Further, the result in the experiment on Mus musculus [9] was inactive. The outcome with Mus musculus [3] was Active.

For the compound `COc1cc2c(cc1OC)[C@]13C[C@@H](OC)C=CC1=CCN3C[C@H]2O`, the Activity in the experiment with Mus musculus [6] is recorded as 159; in the experiment with Mus musculus [7], 135.3; with Mus musculus [8] it was 29.63; in the experiment on Mus musculus [10], 29.6. Further, the result in the experiment with Mus musculus [4] and in the experiment with Mus musculus [5] was Active.

Regarding `COc1cc2c(cc1OC)[C@]13C[C@@H](O)C=CC1=CCN3CC2`, the Activity in the experiment on Mus musculus [6] is 157.93; with Mus musculus [7] it was 157.33; in the experiment with Mus musculus [8], 31.71; in the experiment on Mus musculus [10] it was 37.07. The result with Mus musculus [11] and in the experiment with Mus musculus [3] was Active.
